Results on three compounds are retold here after ChEMBL document CHEMBL3244193, “Design of species- or isozyme-specific enzyme inhibitors. 3. Species and isozymic differences between mammalian and bacterial adenylate kinases in substituent tolerance in an enzyme-substrate complex” (J Med Chem, 1979).

In series [1] the test system is Escherichia coli. Put plainly: Activity of Escherichia coli adenylate kinase by Lineweaver-Burk plot analysis relative to ATP. In a few lines: (§1)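 Substrate kinetics in a pyruvate kinase/lactate dehydrogenase-coupled assay: 0.1 M Tris-HCl pH 7.6, 2 mM MgSO4, 0.12 M KCl, 0.3 mM PEP, 0.38 mM NADH, 0.25 mM AMP. A340 change over 5 min at 23 °C. Derivatives screened first at ca. 0.8 mM. Five or more substrate levels; KM and Vmax (relative to ATP) taken from linear Lineweaver-Burk plots.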

Series [2] has as its system Escherichia coli. As to the kind of experiment: Activity of Escherichia coli adenylate kinase by Lineweaver-Burk plot analysis. The essentials: as §1
Series [3] relates to CCCSc1nc2c(N)ncnc2n1[C@@H]1O[C@H](COP(=O)(O)OP(=O)(O)OP(=O)(O)O)[C@@H](O)[C@H]1O. As to the kind of experiment: (§2) Activity of Sprague-Dawley rat liver adenylate kinase 2 by Lineweaver-Burk plot analysis. In a few lines: as §1
Series [4] deals with CSc1nc2c(N)ncnc2n1[C@@H]1O[C@H](COP(=O)(O)OP(=O)(O)OP(=O)(O)O)[C@@H](O)[C@H]1O. The series is described as §2. The essentials: as §1
For series [5], the system named is Nc1ncnc2c1ncn2[C@@H]1O[C@H](COP(=O)(O)OP(=O)(O)OP(=O)(O)O)[C@@H](O)[C@H]1O. The description is as §2. In a few lines:
as §1

In series [6] the test system is O=C(CI)NCCCCCNc1ncnc2c1ncn2[C@@H]1O[C@H](COP(=O)(O)OP(=O)(O)OP(=O)(O)O)[C@@H](O)[C@H]1O. The series is described as §2. In a few lines:
as §1

In series [7] the test system is CCCSc1nc2c(N)ncnc2n1[C@@H]1O[C@H](COP(=O)(O)OP(=O)(O)OP(=O)(O)O)[C@@H](O)[C@H]1O. Put plainly: (§3) Activity of Sprague-Dawley rat liver adenylate kinase 2 by Lineweaver-Burk plot analysis relative to ATP. In a few lines: as §1
Series [8] relates to CSc1nc2c(N)ncnc2n1[C@@H]1O[C@H](COP(=O)(O)OP(=O)(O)OP(=O)(O)O)[C@@H](O)[C@H]1O. The series is described as §3. In a few lines: as §1
In series [9] the test system is Nc1ncnc2c1ncn2[C@@H]1O[C@H](COP(=O)(O)OP(=O)(O)OP(=O)(O)O)[C@@H](O)[C@H]1O. Described as §3. In a few lines:
as §1

Series [10] relates to O=C(CI)NCCCCCNc1ncnc2c1ncn2[C@@H]1O[C@H](COP(=O)(O)OP(=O)(O)OP(=O)(O)O)[C@@H](O)[C@H]1O. The description is as §3. The essentials:
as §1

As to `Nc1ncnc2c1ncn2[C@@H]1O[C@H](COP(=O)(O)OP(=O)(O)OP(=O)(O)O)[C@@H](O)[C@H]1O`, in the series with Escherichia coli [1], the Vmax was 0.06%.
As to `O=C(CI)NCCCCNc1ncnc2c1ncn2[C@@H]1O[C@H](COP(=O)(O)OP(=O)(O)OP(=O)(O)O)[C@@H](O)[C@H]1O`, the Vmax in the series on Escherichia coli [2] was determined as 0.12%. Besides, the Michaelis constant (Km) in the series on Escherichia coli [1] is 2500 µM.
Turning to “Adenylate kinase 2, mitochondrial (Rattus norvegicus) (from UniProt P29410)”, the Michaelis constant (Km) in [3] stood at 60 µM; in series [4] it was 180 µM; in series [5], 90 µM; in series [6] it was 1000 µM. Besides, the Vmax was determined as 15.7% in [7], 5% in [8], 100% in [9] and 21% in series [10].

What is called Km is the substrate concentration at which the rate is half of its maximum.
